As usually defined, the IC50 is the concentration that inhibits the measured activity by half. Usually EC50 stands for the concentration needed to bring the measured effect to its halfway point.

The subject of assay [1] is Jurkat. As to the kind of experiment: (§1) Antagonist activity at human cADPR receptor in Jurkat T cells assessed as inhibition of cyclic ADP-ribose-induced calcium release. Type of assay: functional, cell-based. In a few lines:
(§2)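 Jurkat T cells were saponin-permeabilized, resealed 2 h on ice and reloaded with Ca2+ via ATP and a creatine phosphate/creatine kinase regenerating system, in pH 7.2 KCl/HEPES intracellular buffer. Analogue inhibition of Ca2+ release evoked by 30 µM cADPR was followed by fura2 ratio (340/380 nm ex, 495 nm em), calibrated per run. IC50 values were taken from concentration–response curves.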

For assay [2], the system named is Jurkat. As to the kind of experiment: Agonist activity at human cADPR receptor in Jurkat T cells assessed as stimulation of calcium release at 100 uM. Type of assay: functional, cell-based. In a few lines:
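Saponin-permeabilized Jurkat T cells in intracellular buffer (20 mM HEPES, 110 mM KCl, 2 mM MgCl2, 5 mM KH2PO4, 10 mM NaCl, pH 7.2) with no extracellular Ca2+. Cells were kept on ice 2 h to reseal stores, then reloaded with ATP plus creatine phosphate/creatine kinase. Compound was added once stores were refilled. Ca2+ read by fura2 free acid (ex 340/380, em 495 nm), calibrated with CaCl2 and EGTA/Tris.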

Assay [3] is described as follows: as §1. Type of assay: functional, cell-based. The essentials: as §2
Assay [4] deals with Jurkat. As to the kind of experiment: Agonist activity at human cADPR receptor in Jurkat T cells assessed as stimulation of calcium release at 100 uM.
A short description of assay [5]: (§3) Agonist activity at human cADPR receptor in sea urchin egg homogenates assessed as stimulation of calcium release. Type of assay: functional, tissue-based, Lytechinus pictus. In a few lines: (§4)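 Lytechinus pictus eggs were spawned by intracoelomic 0.5 M KCl, dejellied and washed. Eggs were homogenized in 250 mM K gluconate, 250 mM N-methylglucamine, 20 mM HEPES, 1 mM MgCl2, pH 7.2, with 1 mM ATP, creatine kinase, phosphocreatine and protease inhibitors. Ca2+ read with 3 µM fluo-3 at 17 °C (ex 506, em 526 nm) in stirred homogenate. EC50/IC50 values come from concentration–response curves.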

Assay [6] can be described thus: Antagonist activity at cADPR receptor in sea urchin egg homogenates assessed as inhibition of calcium release. Type of assay: functional, tissue-based, Lytechinus pictus. The essentials:
as §4

The subject of assay [7] is Jurkat. As to the kind of experiment: Antagonist activity at human cADPR receptor in Jurkat T cells assessed as inhibition of inositol-1,4,5-triphosphate-induced calcium release. Type of assay: functional, cell-based. The essentials:
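Permeabilized, store-reloaded Jurkat T cells in pH 7.2 intracellular buffer with fura2 free acid (ex 340/380 nm, em 495 nm). Analogues were tested at 100 µM against Ca2+ release triggered by 4 µM InsP3.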

The subject of assay [8] is Lytechinus pictus. Described as §3. It counts as functional, tissue-based. The essentials: as §4
Assay [9] concerns Lytechinus pictus. As to the kind of experiment: Agonist activity at human cADPR receptor in intact sea urchin egg assessed as stimulation of calcium release. Type of assay: functional. In a few lines: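 Intact Lytechinus pictus eggs were microinjected with rhod dextran (~10 µM intracellular), then exposed to 100 or 400 µM analogue in the bath. Ca2+ was imaged by confocal microscopy (ex 543 nm, em >560 nm).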

Active and inactive are the calls of the source. The rule behind the calls is not given here.

On to `Nc1c2ccn3c2nc[n+]1[C@@H]1O[C@H](COP(=O)([O-])OP(=O)(O)OC[C@H]2O[C@@H]3C[C@@H]2O)[C@@H](O)[C@H]1O`, for which the result in the assay on Jurkat [1] was inactive. The outcome with Jurkat [2] was Active.
As to `Nc1nc2c(N)[n+]3cnc2n1[C@@H]1O[C@H](COP(=O)(O)OP(=O)([O-])OC[C@H]2O[C@@H]3[C@H](O)[C@@H]2O)[C@@H](O)[C@H]1O`, the half-maximal inhibitory concentration (IC50) in assay [3] amounted to 0.2 µM; in assay [6], 0.105 µM. Also, the result in the assay on Jurkat [2] and in the assay on Jurkat [4] was Active. Also, the EC50 in assay [5] is 89 µM. Besides, the outcome in the assay with Jurkat [7] was inactive.
In the case of `Nc1c2ncn3c2nc[n+]1[C@@H]1O[C@H](COP(=O)([O-])OP(=O)(O)OC[C@H]2O[C@@H]3[C@H](O)[C@@H]2O)[C@@H](O)[C@H]1O`, in the assay with Jurkat [2], the result was Active. Also, the result with Jurkat [7] was inactive.
With `Nc1c2nc(Br)n3c2nc[n+]1[C@@H]1O[C@H](COP(=O)([O-])OP(=O)(O)OC[C@H]2O[C@@H]3C[C@@H]2O)[C@@H](O)[C@H]1O`, the outcome in the assay with Jurkat [2], with Lytechinus pictus [8] and with Lytechinus pictus [9] was Active.
For `Nc1c2nc(Br)n3c2nc[n+]1[C@@H]1O[C@H](COP(=O)([O-])OP(=O)(O)OC[C@H]2O[C@@H]3[C@H](O)[C@@H]2O)[C@@H](O)[C@H]1O`, the IC50 in assay [3] turned out to be 10 µM. In the assay on Jurkat [2], the result was Active. In the assay on Jurkat [7], the result was inactive.
Take `Nc1c2nc(-c3ccccc3)n3c2nc[n+]1[C@@H]1O[C@H](COP(=O)([O-])OP(=O)(O)OC[C@H]2O[C@@H]3C[C@@H]2O)[C@@H](O)[C@H]1O`: in the assay with Jurkat [2], the result was Active.
Still for that read-out and setting: the value for `Nc1c2nc(-c3ccccc3)n3c2nc[n+]1[C@@H]1O[C@H](COP(=O)([O-])OP(=O)(O)OC[C@H]2O[C@@H]3[C@H](O)[C@@H]2O)[C@@H](O)[C@H]1O` was “Active”.
Regarding `Nc1nc2c(N)[n+]3cnc2n1[C@H]1C[C@H](O)[C@@H](COP(=O)(O)OP(=O)([O-])OC[C@H]2O[C@@H]3[C@H](O)[C@@H]2O)O1`, the IC50 was 6 µM in assay [3] and 0.22 µM in assay [6]. For the same compound, in the assay with Jurkat [2], the result was Active. Besides, the EC50 in [5] is greater than 89 µM. For the same compound, the outcome in the assay on Jurkat [7] was inactive.
Turning to `COc1nc2c(N)[n+]3cnc2n1[C@H]1C[C@H](O)[C@@H](COP(=O)(O)OP(=O)([O-])OC[C@H]2O[C@@H]3[C@H](O)[C@@H]2O)O1`, the IC50 in assay [3] is 8 µM. In addition, in the assay on Jurkat [2], the outcome was Active. For the same compound, the outcome in the assay with Jurkat [7] was inactive.
